Results from different studies.
Each line is one published result; the experiments were not run side by side.
Read-out: cell growth or viability

SMILES | cell line | assay | setting | IC50
CC[C@@H](C)[C@H](N)C(=O)N1Cc2ccccc2C1 | Kasumi 1 | ATP luminescence | 48 h | > 60000 nM
CC1(C)[C@@H](O)CC[C@]2(C)[C@H]3C(=O)C=C4[C@@H]5C[C@@](C)(C(=O)O)CC[C@]5(C)CC[C@@]4(C)[C@]3(C)CC[C@@H]12 | ECa-109 | MTT | 48 h | 19000 nM
CC(C)n1c(/C=C/C(O)CC(O)CC(=O)O)c(-c2ccc(F)cc2)c2ccccc21 (stereo not drawn) | SW480 | SRB | 72 h | 4.24 µg/mL
O=C(c1ccc(OCCN2CCCCC2)cc1)c1c(-c2ccc(O)cc2)sc2cc(O)ccc12 | COS-7 | ATP luminescence | – | 20100 nM
CCOC(=O)c1[nH]c(Br)c(-c2ccc(SC)cc2)c1Br | MDA-MB-435 | SRB | – | 626 nM
CC(=O)O[C@@]12CO[C@@H]1C[C@H](O)[C@@]1(C)C(=O)[C@H](O)C3=C(C)[C@@H](OC(=O)[C@H](O)[C@@H](NC(=O)OC(C)(C)C)c4ccccc4)C[C@@](O)([C@@H](OC(=O)c4ccccc4)[C@H]21)C3(C)C | PC-12 | MTT | – | 280 µg/mL
CC1=C(O)C(=O)C=C2C1=CC=C1[C@@]2(C)CC[C@@]2(C)[C@@H]3C[C@](C)(C(=O)OCCO)CC[C@]3(C)CC[C@]12C | MGC-803 | MTT | 48 h | 370 nM
O=C(Nc1ccc(Cl)cc1)c1ccc([N+](=O)[O-])o1 | NCI-H2030 | resazurin | 96 h | 1120 nM
COc1cc(Nc2nccc(-c3cnn4nc(OC)ccc34)n2)cc(C(F)(F)F)c1 | NCI-N87 | ATP luminescence | – | 640 nM
C#C[C@@]1(O)[C@@H](COP(=O)(O)OC[C@H]2O[C@@H](n3cc(F)c(=O)[nH]c3=O)C[C@@H]2O)O[C@@H](n2ccc(N)nc2=O)[C@@H]1O | FM3A/0 | MTT | 72 h | 2.2 nM
O=c1[nH]cc(F)c(=O)[nH]1 | MGC-803 | MTT | 48 h | 39000 nM
CC1=C(O)C(=O)C=C2C1=CC=C1[C@@]2(C)CC[C@@]2(C)[C@@H]3C[C@](C)(C(=O)OCCCOc4ccccc4)CC[C@]3(C)CC[C@]12C | MGC-803 | MTT | 48 h | 460 nM
CC1(C)CC[C@]2(C(=O)O)CC[C@]3(C)C(=CC[C@@H]4[C@@]5(C)CC[C@H](O)C(C)(C)[C@@H]5CC[C@]43C)[C@@H]2C1 | ECa-109 | MTT | 48 h | 78200 nM
CC1=C(O)C(=O)C=C2C1=CC=C1[C@@]2(C)CC[C@@]2(C)[C@@H]3C[C@](C)(C(=O)OCCCCO)CC[C@]3(C)CC[C@]12C | MGC-803 | MTT | 48 h | 270 nM
OCc1ccc2c(c1C#Cc1ccc(O)cc1)C(c1ccc(O)cc1)(c1ccc(O)cc1)c1cc(O)ccc1-2 | MGC-803 | MTT | 48 h | > 50000 nM
COCCCOC(=O)[C@]1(C)CC[C@]2(C)CC[C@]3(C)C4=CC=C5C(=CC(=O)C(O)=C5C)[C@]4(C)CC[C@@]3(C)[C@@H]2C1 | MGC-803 | MTT | 48 h | 400 nM
CC(C)[C@H](N)C(=O)N1CCC[C@H]1B(O)O | Kasumi 1 | ATP luminescence | 48 h | > 60000 nM
CC1=C(O)C(=O)C=C2C1=CC=C1[C@@]2(C)CC[C@@]2(C)[C@@H]3C[C@](C)(C(=O)OCCCn4ccc5ccccc54)CC[C@]3(C)CC[C@]12C | MGC-803 | MTT | 48 h | 1090 nM
CC(=O)O[C@@]12CO[C@@H]1C[C@H](O)[C@@]1(C)C(=O)[C@H](O)C3=C(C)[C@@H](OC(=O)[C@H](O)[C@@H](NC(=O)OC(C)(C)C)c4ccccc4)C[C@@](O)([C@@H](OC(=O)c4ccccc4)[C@H]21)C3(C)C | 143B | resazurin | 72 h | 2.9 nM
CC1=C(O)C(=O)C=C2C1=CC=C1[C@@]2(C)CC[C@@]2(C)[C@@H]3C[C@](C)(C(=O)OCCCCCCCCO)CC[C@]3(C)CC[C@]12C | MGC-803 | MTT | 48 h | 380 nM
C[C@@H]1CCO[C@H]2Cn3cc(C(=O)NCc4ccc(F)cc4F)c(=O)c(O)c3C(=O)N12 | COS-7 | ATP luminescence | – | 360000 nM
